Calls of active or inactive are those of the source. The calls are words filed in the database; no cut-off is given here.
Key:
[1] = Displacement of [3H]-2-BFI from I2 receptor imidazoline binding site in Sprague-Dawley rat brain membranes after 30 mins by liquid scintillation counting; assay type: cell membranes, Membrane
Summary of the method: (§1)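 Radioligand competition binding with pKi determined by displacement. I1 sites: [125I]-p-iodoclonidine on rat kidney membranes. I2 sites: [3H]-2-BFI on rat brain membranes. α2-ARs: [3H]-RX821002 on rat brain membranes.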

[2] = target: T1, Alpha-2B adrenergic receptor (Homo sapiens) (UniProt P18089); assay: Agonist activity at human alpha2b-AR expressed in CHO cells assessed as rate of acidification after 240 mins by cytosensor microphysiometric analysis relative to (-)-noradrenaline; assay type: cell-based
T1 sequence (whole entry): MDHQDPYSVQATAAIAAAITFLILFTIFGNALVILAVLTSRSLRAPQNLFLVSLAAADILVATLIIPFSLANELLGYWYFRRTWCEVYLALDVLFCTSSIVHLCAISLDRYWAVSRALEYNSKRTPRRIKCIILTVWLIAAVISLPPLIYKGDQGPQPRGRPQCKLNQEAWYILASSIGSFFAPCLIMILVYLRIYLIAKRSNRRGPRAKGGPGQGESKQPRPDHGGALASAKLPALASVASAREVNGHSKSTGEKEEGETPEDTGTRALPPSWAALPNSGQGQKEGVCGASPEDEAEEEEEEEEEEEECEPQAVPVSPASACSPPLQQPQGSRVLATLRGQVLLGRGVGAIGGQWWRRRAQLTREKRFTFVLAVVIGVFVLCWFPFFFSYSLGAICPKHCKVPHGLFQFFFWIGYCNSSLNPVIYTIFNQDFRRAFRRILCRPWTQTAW
Summary of the method: (§2)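 Functional assay in CHO cells stably expressing a single human α2-AR subtype (α2A, α2B or α2C), read on a Cytosensor microphysiometer. Outputs are pEC50, intrinsic activity and, for antagonism, pKb. Intrinsic activity is expressed as a fraction of the full agonist (−)-noradrenaline, set at 1. Values are mean ± SEM of 3–5 separate experiments.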

[3] = target: T2, Adrenergic receptor alpha-2 (Rattus norvegicus, UniProt P22086+P19328+P22909); assay: Displacement of [3H]-RX 821002 from alpha2-AR in Sprague-Dawley rat brain membranes after 30 mins by liquid scintillation counting; assay type: cell membranes, Membrane; summary of the method: as §1
T2 sequence (P22086 whole entry): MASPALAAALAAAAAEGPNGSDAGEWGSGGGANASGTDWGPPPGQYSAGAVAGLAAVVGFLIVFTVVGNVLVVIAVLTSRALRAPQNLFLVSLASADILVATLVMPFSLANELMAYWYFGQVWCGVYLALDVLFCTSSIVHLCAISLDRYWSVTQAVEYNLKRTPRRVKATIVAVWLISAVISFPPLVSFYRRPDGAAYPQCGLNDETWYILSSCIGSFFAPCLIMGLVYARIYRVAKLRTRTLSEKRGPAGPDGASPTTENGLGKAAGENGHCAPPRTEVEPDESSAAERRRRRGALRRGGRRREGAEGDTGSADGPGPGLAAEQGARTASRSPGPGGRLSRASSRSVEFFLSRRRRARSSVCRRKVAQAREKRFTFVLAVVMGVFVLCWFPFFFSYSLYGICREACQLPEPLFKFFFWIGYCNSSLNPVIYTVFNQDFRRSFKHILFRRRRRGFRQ
T2 sequence (P19328 whole entry): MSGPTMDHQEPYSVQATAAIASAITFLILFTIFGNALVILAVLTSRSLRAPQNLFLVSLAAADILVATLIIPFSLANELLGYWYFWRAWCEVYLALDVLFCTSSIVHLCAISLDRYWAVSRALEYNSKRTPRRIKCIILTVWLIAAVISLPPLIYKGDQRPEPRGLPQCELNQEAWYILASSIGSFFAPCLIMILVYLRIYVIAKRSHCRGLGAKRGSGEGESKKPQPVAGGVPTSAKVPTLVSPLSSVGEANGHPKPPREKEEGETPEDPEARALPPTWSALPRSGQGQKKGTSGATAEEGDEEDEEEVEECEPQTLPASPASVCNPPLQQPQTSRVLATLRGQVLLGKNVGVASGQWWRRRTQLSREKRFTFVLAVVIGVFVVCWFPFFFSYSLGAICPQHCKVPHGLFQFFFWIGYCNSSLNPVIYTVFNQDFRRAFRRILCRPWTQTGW
T2 sequence (P22909 whole entry): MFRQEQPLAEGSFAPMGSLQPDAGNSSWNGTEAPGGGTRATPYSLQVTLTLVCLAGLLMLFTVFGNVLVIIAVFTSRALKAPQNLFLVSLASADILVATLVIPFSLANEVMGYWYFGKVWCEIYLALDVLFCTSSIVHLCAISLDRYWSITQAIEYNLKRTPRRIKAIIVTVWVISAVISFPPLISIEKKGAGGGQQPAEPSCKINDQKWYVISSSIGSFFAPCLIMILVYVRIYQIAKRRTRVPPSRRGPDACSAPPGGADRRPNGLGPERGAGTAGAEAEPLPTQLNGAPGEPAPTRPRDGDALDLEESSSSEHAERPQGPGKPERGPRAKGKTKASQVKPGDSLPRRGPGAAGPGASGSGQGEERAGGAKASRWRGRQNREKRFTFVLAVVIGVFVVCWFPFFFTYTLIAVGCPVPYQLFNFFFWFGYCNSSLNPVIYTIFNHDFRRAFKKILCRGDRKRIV

[4] = target: T3, Alpha-2C adrenergic receptor (Homo sapiens, UniProt P18825); assay: Agonist activity at human alpha2c-AR expressed in CHO cells assessed as rate of acidification after 240 mins by cytosensor microphysiometric analysis; assay type: cell-based; summary of the method: as §2
T3 sequence (P18825 whole entry): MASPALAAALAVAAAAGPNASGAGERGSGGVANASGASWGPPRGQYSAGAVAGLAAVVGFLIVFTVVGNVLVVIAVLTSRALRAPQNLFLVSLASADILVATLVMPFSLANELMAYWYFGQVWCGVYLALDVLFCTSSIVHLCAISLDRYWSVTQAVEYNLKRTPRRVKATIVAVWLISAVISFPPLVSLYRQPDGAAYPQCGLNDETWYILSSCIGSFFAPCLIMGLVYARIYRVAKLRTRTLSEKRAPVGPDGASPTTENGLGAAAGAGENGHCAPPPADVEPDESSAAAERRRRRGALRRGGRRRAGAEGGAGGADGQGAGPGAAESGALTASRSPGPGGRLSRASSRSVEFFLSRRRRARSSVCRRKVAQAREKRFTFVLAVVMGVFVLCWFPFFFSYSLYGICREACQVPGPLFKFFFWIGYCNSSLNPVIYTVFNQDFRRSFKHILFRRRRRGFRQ

[5] = target: T4, Alpha-2A adrenergic receptor (Homo sapiens) (UniProt P08913); assay: Antagonist activity at human alpha2a-AR expressed in CHO cells assessed as inhibition of (-)-noradrenaline-induced acidification rate after 240 mins by cytosensor microphysiometric analysis; assay type: cell-based; summary of the method: as §2
T4 sequence (whole entry): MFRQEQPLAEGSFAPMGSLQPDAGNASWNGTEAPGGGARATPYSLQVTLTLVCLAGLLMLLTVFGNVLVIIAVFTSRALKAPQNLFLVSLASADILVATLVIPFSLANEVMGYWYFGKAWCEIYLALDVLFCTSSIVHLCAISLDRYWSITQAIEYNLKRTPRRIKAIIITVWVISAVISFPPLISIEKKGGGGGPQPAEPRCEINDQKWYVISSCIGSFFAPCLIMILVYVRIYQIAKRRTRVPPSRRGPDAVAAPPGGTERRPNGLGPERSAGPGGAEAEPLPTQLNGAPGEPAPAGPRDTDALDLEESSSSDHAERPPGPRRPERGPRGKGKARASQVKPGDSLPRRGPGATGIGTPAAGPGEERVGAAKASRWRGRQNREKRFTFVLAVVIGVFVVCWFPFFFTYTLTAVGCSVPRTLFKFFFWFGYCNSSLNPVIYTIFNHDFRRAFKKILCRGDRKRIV

[6] = target: T5, Alpha-2C adrenergic receptor (Homo sapiens) (UniProt P18825); assay: Agonist activity at human alpha2c-AR expressed in CHO cells assessed as rate of acidification after 240 mins by cytosensor microphysiometric analysis relative to (-)-noradrenaline; assay type: cell-based; summary of the method: as §2
T5 sequence (whole entry): T3 sequence (P18825 whole entry)

Nischarin = Nischarin (Rattus norvegicus, UniProt Q4G017); assay: Displacement of [125I]-p-iodoclonidine from I1 receptor imidazoline binding site in Sprague-Dawley rat kidney cell membranes after 30 mins by liquid scintillation counting; summary of the method: as §1
[7] = target: T6, Alpha-2B adrenergic receptor (Homo sapiens, UniProt P18089); assay: Agonist activity at human alpha2b-AR expressed in CHO cells assessed as rate of acidification after 240 mins by cytosensor microphysiometric analysis; assay type: cell-based; summary of the method: as §2
T6 sequence (P18089 whole entry): T1 sequence (whole entry)

[8] = Displacement of [3H]idazoxan from I2 receptor imidazoline binding site in rabbit kidney membranes after 45 mins by […]; assay type: cell membranes, Oryctolagus cuniculus, Membrane
Homo sapiens = species on record: Homo sapiens; assay: Selectivity ratio of agonist activity at I1 receptor imidazoline binding site (unknown origin) to agonist activity at alpha2-AR (unknown origin)
[9] = target: T2, Adrenergic receptor alpha-2; assay: Displacement of [3H]-clonidine from alpha2-AR in rat brain cortical membranes after 45 mins by liquid scintillation counting; assay type: cell membranes
Mus musculus [10] = assay: Reduction in morphine dependence acquisition in CD1 mouse assessed as inhibition of naloxone-precipitated forepaw tremor frequency at 10 mg/kg, ip administered 15 mins prior to each morphine challenge relative to control; assay type: functional
Summary of the method: (§3)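 Mice received i.p. test compound (5 or 10 mg/kg) 15 min before each of repeated morphine injections, with vehicle and morphine-only controls. Withdrawal was then precipitated with naloxone. Jumping frequency and somatic signs (rearing, forepaw tremor, teeth chattering; summed frequency) were scored and compared with the morphine group. Data are mean ± SEM of 6–10 animals.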

[11] = Reduction in morphine dependence expression in CD1 mouse assessed as inhibition of naloxone-precipitated rearing frequency at 5 mg/kg, ip administered acutely 15 mins prior to naloxone challenge relative to control; assay type: functional, organism-based
[12] = Reduction in morphine dependence expression in CD1 mouse assessed as inhibition of naloxone-precipitated jumping at 10 mg/kg, ip administered acutely 15 mins prior to naloxone challenge relative to control; assay type: functional, organism-based
[13] = Reduction in morphine dependence expression in CD1 mouse assessed as inhibition of naloxone-precipitated teeth chattering frequency at 5 mg/kg, ip administered acutely 15 mins prior to naloxone challenge relative to control; assay type: functional, organism-based
[14] = Reduction in morphine dependence expression in CD1 mouse assessed as inhibition of naloxone-precipitated forepaw tremor frequency at 5 mg/kg, ip administered acutely 15 mins prior to naloxone challenge relative to control; assay type: functional, organism-based
[15] = Reduction in morphine dependence expression in CD1 mouse assessed as inhibition of naloxone-precipitated teeth chattering frequency at 10 mg/kg, ip administered acutely 15 mins prior to naloxone challenge relative to control; assay type: functional, organism-based
Mus musculus [16] = assay: Reduction in morphine dependence acquisition in CD1 mouse assessed as inhibition of naloxone-precipitated rearing frequency at 10 mg/kg, ip administered 15 mins prior to each morphine challenge relative to control; assay type: functional; summary of the method: as §3
Mus musculus [17] = assay: Reduction in morphine dependence acquisition in CD1 mouse assessed as inhibition of naloxone-precipitated rearing frequency at 5 mg/kg, ip administered 15 mins prior to each morphine challenge relative to control; assay type: functional; summary of the method: as §3
[18] = Reduction in morphine dependence expression in CD1 mouse assessed as inhibition of naloxone-precipitated forepaw tremor frequency at 10 mg/kg, ip administered acutely 15 mins prior to naloxone challenge relative to control; assay type: functional, organism-based
Mus musculus [19] = assay: Reduction in morphine dependence acquisition in CD1 mouse assessed as inhibition of naloxone-precipitated teeth chattering frequency at 10 mg/kg, ip administered 15 mins prior to each morphine challenge relative to control; assay type: functional; summary of the method: as §3
Mus musculus [20] = assay: Reduction in morphine dependence acquisition in CD1 mouse assessed as inhibition of naloxone-precipitated teeth chattering frequency at 5 mg/kg, ip administered 15 mins prior to each morphine challenge relative to control; assay type: functional; summary of the method: as §3
Mus musculus [21] = assay: Reduction in morphine dependence acquisition in CD1 mouse assessed as inhibition of naloxone-precipitated jumping at 10 mg/kg, ip administered 15 mins prior to each morphine challenge; assay type: functional, organism-based
Summary of the method: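 Acquisition protocol in mice given repeated morphine. Test drug at 5 or 10 mg/kg i.p. was given 15 min before each morphine injection. Withdrawal was then precipitated with naloxone and jumping frequency counted. Data are mean ± SEM of 6–10 animals, compared with the morphine group.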

Mus musculus [22] = assay: Reduction in morphine dependence acquisition in CD1 mouse assessed as inhibition of naloxone-precipitated forepaw tremor frequency at 5 mg/kg, ip administered 15 mins prior to each morphine challenge relative to control; assay type: functional; summary of the method: as §3
[23] = Reduction in morphine dependence expression in CD1 mouse assessed as inhibition of naloxone-precipitated rearing frequency at 10 mg/kg, ip administered acutely 15 mins prior to naloxone challenge relative to control; assay type: functional, organism-based

Sequence of Nischarin (Q4G017 whole entry): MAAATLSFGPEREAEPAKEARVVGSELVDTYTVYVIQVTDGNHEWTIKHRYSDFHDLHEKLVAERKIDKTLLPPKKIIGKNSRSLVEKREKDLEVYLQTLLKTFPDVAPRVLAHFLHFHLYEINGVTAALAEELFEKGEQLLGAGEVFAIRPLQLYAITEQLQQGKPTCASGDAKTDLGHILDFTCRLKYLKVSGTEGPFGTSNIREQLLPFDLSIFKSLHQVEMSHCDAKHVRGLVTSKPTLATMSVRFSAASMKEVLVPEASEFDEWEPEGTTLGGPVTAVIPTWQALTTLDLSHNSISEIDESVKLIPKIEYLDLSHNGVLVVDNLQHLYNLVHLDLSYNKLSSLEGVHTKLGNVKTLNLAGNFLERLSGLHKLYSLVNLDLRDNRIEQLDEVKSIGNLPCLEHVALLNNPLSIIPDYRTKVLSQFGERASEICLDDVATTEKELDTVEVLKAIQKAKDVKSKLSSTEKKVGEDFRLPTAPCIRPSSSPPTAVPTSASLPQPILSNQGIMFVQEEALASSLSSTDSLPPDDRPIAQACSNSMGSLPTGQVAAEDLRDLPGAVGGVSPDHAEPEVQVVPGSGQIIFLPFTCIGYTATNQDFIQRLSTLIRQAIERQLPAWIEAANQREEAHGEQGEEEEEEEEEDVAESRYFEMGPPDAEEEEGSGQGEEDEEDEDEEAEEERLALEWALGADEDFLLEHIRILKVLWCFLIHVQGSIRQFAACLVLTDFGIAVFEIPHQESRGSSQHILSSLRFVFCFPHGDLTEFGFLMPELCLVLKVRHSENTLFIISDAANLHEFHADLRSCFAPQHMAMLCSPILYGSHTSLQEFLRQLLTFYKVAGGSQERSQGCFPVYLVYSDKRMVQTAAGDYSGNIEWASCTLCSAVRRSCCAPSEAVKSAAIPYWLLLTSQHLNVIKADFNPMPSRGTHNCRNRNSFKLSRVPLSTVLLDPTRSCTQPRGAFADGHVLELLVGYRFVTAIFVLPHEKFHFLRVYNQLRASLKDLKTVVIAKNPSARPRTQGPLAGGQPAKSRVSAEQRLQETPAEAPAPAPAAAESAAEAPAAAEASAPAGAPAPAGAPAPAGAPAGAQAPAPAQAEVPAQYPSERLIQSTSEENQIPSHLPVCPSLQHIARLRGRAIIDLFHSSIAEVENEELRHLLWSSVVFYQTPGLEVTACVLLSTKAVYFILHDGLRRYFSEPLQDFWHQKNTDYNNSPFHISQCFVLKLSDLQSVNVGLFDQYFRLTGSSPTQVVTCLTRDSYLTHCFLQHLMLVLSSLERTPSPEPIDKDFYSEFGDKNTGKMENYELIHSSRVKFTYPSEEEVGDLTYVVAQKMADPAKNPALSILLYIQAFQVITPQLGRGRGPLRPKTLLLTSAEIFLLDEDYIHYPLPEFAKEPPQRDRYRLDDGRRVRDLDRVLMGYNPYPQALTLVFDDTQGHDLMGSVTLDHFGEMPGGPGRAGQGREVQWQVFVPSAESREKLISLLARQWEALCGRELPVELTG

Row | SMILES | pKi [1] | Intrinsic activity [2] | pKi [3] | EC50 [4] | pKb [5] | Intrinsic activity [6] | Ki (Nischarin) | EC50 [7] | pKi [8] | further results
1 | Clc1cccc(Cl)c1NC1=NCCN1 |  |  |  |  |  |  |  |  |  | Selectivity ratio (Homo sapiens): 4
2 | C(=C\c1ccccc1)/C1=NCCN1 [TRACIZOLINE] |  |  |  |  |  |  |  |  | 8.72 | pKi [9]: < 6
3 | Cc1ccccc1/C=C/C1=NCCN1 | 9.11 |  | < 6 |  |  |  | 17.8 nM |  |  | inhibition in vivo at 10 mg/kg (Mus musculus [10]): 46%; inhibition [11]: 50%; inhibition [12]: 90%; inhibition [13]: 50%; inhibition [14]: 50%; inhibition [15]: 50%; inhibition in vivo at 10 mg/kg (Mus musculus [16]): 46%; inhibition in vivo at 5 mg/kg (Mus musculus [17]): 34%; inhibition [18]: 50%; inhibition in vivo at 10 mg/kg (Mus musculus [19]): 46%; inhibition in vivo at 5 mg/kg (Mus musculus [20]): 34%; inhibition (Mus musculus [21]): Active; inhibition in vivo at 5 mg/kg (Mus musculus [22]): 34%; inhibition [23]: 50%

Further lines, with some results ahead:

Row | pKi [1] | Intrinsic activity [2] | pKi [3] | EC50 [4] | pKb [5] | Intrinsic activity [6] | Ki (Nischarin) | EC50 [7] | pKi [8] | SMILES | further results
4 | 7.29 | 0.55 | 6.75 | 115 nM | 6.71 | 0.75 | 8.32 nM | 4570 nM |  | CCCc1ccccc1NCC1=NCCN1 | 
5 |  |  |  |  |  |  |  |  | 7.48 | c1ccc(NCC2=NCCN2)cc1 [PHENAMAZOLINE] | 
6 | 7.85 | 0.5 | 6.79 | 158 nM | 6.77 | 0.8 | 3.98 nM | 2510 nM |  | C=CCc1ccccc1NCC1=NCCN1 | 
